# Published values of several laboratories.
# Each line is one published result; the experiments were not run side by side.
# Target: Serine/threonine-protein kinase BRSK1 (BRSK1, Homo sapiens, UniProt Q8TDC3)
# One construct used (Q8TDC3 1-778): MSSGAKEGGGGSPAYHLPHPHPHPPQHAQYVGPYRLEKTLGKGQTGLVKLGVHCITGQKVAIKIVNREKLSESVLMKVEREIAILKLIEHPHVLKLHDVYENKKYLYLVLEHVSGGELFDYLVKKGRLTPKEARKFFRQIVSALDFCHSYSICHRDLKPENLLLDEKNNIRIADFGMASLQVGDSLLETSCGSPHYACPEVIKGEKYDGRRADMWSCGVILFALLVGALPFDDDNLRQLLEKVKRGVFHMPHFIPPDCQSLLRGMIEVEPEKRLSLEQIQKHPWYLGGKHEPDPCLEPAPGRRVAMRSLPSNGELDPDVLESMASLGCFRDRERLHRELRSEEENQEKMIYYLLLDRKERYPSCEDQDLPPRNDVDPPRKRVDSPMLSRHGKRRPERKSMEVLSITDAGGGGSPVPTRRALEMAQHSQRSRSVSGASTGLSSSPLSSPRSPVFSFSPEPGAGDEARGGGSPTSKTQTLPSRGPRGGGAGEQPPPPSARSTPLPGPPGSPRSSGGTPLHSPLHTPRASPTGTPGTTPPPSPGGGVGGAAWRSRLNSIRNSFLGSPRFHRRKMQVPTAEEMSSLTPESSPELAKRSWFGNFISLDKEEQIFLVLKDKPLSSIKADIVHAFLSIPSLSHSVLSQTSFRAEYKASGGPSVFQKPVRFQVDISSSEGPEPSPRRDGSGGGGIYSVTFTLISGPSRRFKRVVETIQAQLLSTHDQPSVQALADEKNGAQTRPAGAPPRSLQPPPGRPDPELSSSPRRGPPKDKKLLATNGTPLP
Structure (SMILES),assay,setting,remaining binding
C=CC(=O)N1CCC(C(=O)NCC(=O)N2CCN(c3nc(-c4cnc(N)nc4C(F)F)nc(N4CCOCC4)n3)CC2)CC1,"binding, competition with immobilised ligand",1 µM,100%
Cc1c[nH]c2nccc(Oc3c(F)cc(Nc4cc(Cl)nc(N)n4)cc3F)c12,"cell-free assay, competition with immobilised ligand",0.1 µM,96%
CC1CCCN1c1nccc(-c2cnn3ncccc23)n1 (stereo not shown),binding,1 µM,95%
COc1cnc(Nc2cccc(S(N)(=O)=O)c2)nc1N1CCN(c2ccccc2)CC1,"binding, competition with immobilised ligand",1 µM,96%
c1cnn2ncc(-c3ccnc(N4CCC45COC5)n3)c2c1,binding,1 µM,82%
CNC(=O)[C@@H]1CC[C@@H](n2c(-c3ccc4cnccc4c3)nc3ccc(C(=O)NCc4cccc(C(N)=O)c4)cc32)C1,"binding, competition with immobilised ligand",1 µM,100%
CC(=O)c1c(NS(C)(=O)=O)c2cc(-c3ccc(Cl)cc3)c(-c3ccc(Cl)cc3Cl)nc2n(C)c1=O,"cell-free assay, competition with immobilised ligand",1 µM,99%
O=C(c1ccc(Nc2nccc(-c3cc4ccccc4s3)n2)cc1)N1CCC(N2CCCC2)CC1,"binding, competition with immobilised ligand",1 µM,61%
C[C@@H]1CCN(c2nccc(-c3cnn4ncccc34)n2)C1,binding,1 µM,93%
O=C(Nc1c[nH]nc1C(=O)NC1CCNCC1)c1cc(F)cc(F)c1,"binding, competition with immobilised ligand",1 µM,89%
C[C@@H](c1ccc(-n2cnc3c(N)ncnc32)cc1)N1CCc2nn(C)c(Cc3ccccc3)c2C1=O,"binding, competition with immobilised ligand",0.1 µM,93%
O=C(c1ccc(Nc2ncc(Cl)c(-c3cc4ccccc4s3)n2)cc1)N1CCC(N2CCCC2)CC1,"binding, competition with immobilised ligand",1 µM,32%
COc1ccc2c(c1)O[C@H](c1ccc(OC)c(OC)c1)C[C@@H]2NC(=O)C1(c2ccc3c(c2)OC(F)(F)O3)CC1,"cell-free assay, competition with immobilised ligand",1 µM,100%
CN(C)c1ncc(F)c(-c2cnn3ncccc23)n1,binding,1 µM,87%
CN(c1ccnc(CNc2nc(Nc3ccc4c(c3)CC(=O)N4)ncc2C(F)(F)F)n1)S(C)(=O)=O,"cell-free assay, competition with immobilised ligand",1 µM,43%
Cc1cnn2ncc(-c3ccnc(N(C)C)n3)c2c1,binding,1 µM,81%
FC(F)(F)Oc1cccc(-c2cnc3ccc(-c4ccncc4)nn23)c1,"cell-free assay, competition with immobilised ligand",5 µM,85%
O=C(O)[C@@H]1[C@@H](Cn2nnc3ccccc3c2=O)CC[C@H]1C(=O)c1ccc(OCCC2CCOCC2)cc1,"cell-free assay, competition with immobilised ligand",1 µM,100%
O=C(NCCCN1CCOCC1)c1ccc(Nc2nccc(-c3cc4ccccc4s3)n2)cc1,"binding, competition with immobilised ligand",1 µM,70%
CN(C)c1nccc(-c2cnn3ncccc23)n1,binding,1 µM,100%
Cc1nccc(COC(=O)N2C[C@@H]3[C@@H](CNC(=O)c4ccc5[nH]nnc5c4)[C@@H]3C2)n1,"cell-free assay, competition with immobilised ligand",1 µM,100%
CCN1CCN(Cc2ccc(C(=O)Nc3ccc(C)c(Oc4ccc5c(c4)CC(=O)N5)c3)cc2C(F)(F)F)CC1,"binding, competition with immobilised ligand",1 µM,94%
